Active and inactive are the calls of the source. The calls are words filed in the database; no cut-off is given here.
Assays:
RT-4 [1] = assay: Growth inhibition of human RT4 cells at 500 uM measured after 1 hr by Celltiter-Glo luminescent cell viability assay relative to control; assay type: functional; conditions: RT-4, 1 h, read-out: GI
Outline: (§1)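 Cells seeded 10000/well, 24 h, then exposed in ATCC-recommended medium to 62.5–2000 μM (two-fold steps) or vehicle for the set time (5–60 min), then normal medium. After 24 h, plates equilibrated 30 min at room temperature, CellTiter-Glo added, 2 min at room temperature, luminescence read. Survival relative to vehicle control; quadruplicate.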

RT-4 [2] = assay: Growth inhibition of human RT4 cells at 250 uM measured after 5 to 60 mins by Celltiter-Glo luminescent cell viability assay; assay type: functional, cell-based; outline: as §1
RT-112 [3] = assay: Growth inhibition of human RT112 cells at 500 uM by Celltiter-Glo luminescent cell viability assay; assay type: functional, cell-based; conditions: TDE = time-dependent effect; outline: as §1
SW780 = assay: Growth inhibition of human SW780 cells measured after 1 hr by Celltiter-Glo luminescent cell viability assay; assay type: functional; conditions: SW780, 1 h; outline: as §1
RT-112 [4] = assay: Growth inhibition of human RT112 cells measured after 1 hr by Celltiter-Glo luminescent cell viability assay; assay type: functional; conditions: RT-112, 1 h; outline: as §1
RT-4 [5] = assay: Growth inhibition of human RT4 cells at 1000 uM measured after 5 mins by Celltiter-Glo luminescent cell viability assay; assay type: functional, cell-based; outline: as §1
CCRF-CEM = assay: Growth inhibition of human CCRF-CEM cells assessed as growth percent at 10 uM incubated for 48 hrs by sulforhodamine B assay relative to control; assay type: functional; conditions: read-out: Activity
HL-60(TB) = assay: Growth inhibition of human HL-60(TB) cells assessed as growth percent at 10 uM incubated for 48 hrs by sulforhodamine B assay relative to control; assay type: functional; conditions: HL-60, 48 h, read-out: Activity
K562 = assay: Growth inhibition of human K562 cells assessed as growth percent at 10 uM incubated for 48 hrs by sulforhodamine B assay relative to control; assay type: functional; conditions: K562, 48 h, read-out: Activity
NCI-H23 = assay: Growth inhibition of human NCI-H23 cells assessed as growth percent at 10 uM incubated for 48 hrs by sulforhodamine B assay relative to control; assay type: functional; conditions: NCI-H23, 48 h, read-out: Activity
COLO 205 = assay: Growth inhibition of human COLO205 cells assessed as growth percent at 10 uM incubated for 48 hrs by sulforhodamine B assay relative to control; assay type: functional; conditions: COLO 205, 48 h, read-out: Activity
HCC 2998 = assay: Growth inhibition of human HCC2998 cells assessed as growth percent at 10 uM incubated for 48 hrs by sulforhodamine B assay relative to control; assay type: functional; conditions: HCC 2998, 48 h, read-out: Activity
HCT-116 = assay: Growth inhibition of human HCT116 cells assessed as growth percent at 10 uM incubated for 48 hrs by sulforhodamine B assay relative to control; assay type: functional; conditions: HCT-116, 48 h, read-out: Activity
HT-29 = assay: Growth inhibition of human HT-29 cells assessed as growth percent at 10 uM incubated for 48 hrs by sulforhodamine B assay relative to control; assay type: functional; conditions: HT-29, 48 h, read-out: Activity
KM12 = assay: Growth inhibition of human KM12 cells assessed as growth percent at 10 uM incubated for 48 hrs by sulforhodamine B assay relative to control; assay type: functional; conditions: KM12, 48 h, read-out: Activity
U-251 = assay: Growth inhibition of human U251 cells assessed as growth percent at 10 uM incubated for 48 hrs by sulforhodamine B assay relative to control; assay type: functional; conditions: U-251, 48 h, read-out: Activity
OVCAR-8 = assay: Growth inhibition of human OVCAR8 cells assessed as growth percent at 10 uM incubated for 48 hrs by sulforhodamine B assay relative to control; assay type: functional; conditions: OVCAR-8, 48 h, read-out: Activity
A498 = assay: Growth inhibition of human A498 cells assessed as growth percent at 10 uM incubated for 48 hrs by sulforhodamine B assay relative to control; assay type: functional; conditions: A498, 48 h, read-out: Activity
CAKI-1 = assay: Growth inhibition of human Caki1 cells assessed as growth percent at 10 uM incubated for 48 hrs by sulforhodamine B assay relative to control; assay type: functional; conditions: CAKI-1, 48 h, read-out: Activity
T47D = assay: Growth inhibition of human T47D cells assessed as growth percent at 10 uM incubated for 48 hrs by sulforhodamine B assay relative to control; assay type: functional; conditions: read-out: Activity
MDA-MB-468 = assay: Growth inhibition of human MDA-MB-468 cells assessed as growth percent at 10 uM incubated for 48 hrs by sulforhodamine B assay relative to control; assay type: functional; conditions: MDA-MB-468, 48 h, read-out: Activity
RT-112 [6] = assay: Mito-toxicity in mitochondria isolated from human RT112 cells assessed as increase in cytochrome C release at 200 uM incubated for 1 hr and measured after 4 hrs incubation in preservative buffer by Western blot analysis; assay type: functional
Outline: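 Mitochondria isolated from 20 million RT112 cells with a kit. Exposed to 200 μM, 100 μM CCCP or 10% DMSO for 1 h at 37 °C, then kept in mitochondria preservative buffer at 37 °C. Spun after 1 h and 4 h into supernatant and pellet; pellet lysed. Cytochrome c in each fraction detected by western blot.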

[7] = Toxicity in anesthetized BBN-induced bladder tumor mouse model assessed as cleaved caspase 3 level in tumor adjacent normal […] at 1500 uM administered via intravesical instillation treated for 1 hr administered as 2 doses at 24 hrs interval and measured at 24 hrs after final treatment by hematoxylin and eosin staining based immunohistochemical analysis; conditions: in vivo, other
Outline: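 Bladder tumors induced with 0.05% BBN in drinking water and confirmed by excretory μCT urography. Anesthetized (isoflurane) mice given intravesical 1500 μM or vehicle by catheter. Two 1 h doses 24 h apart. Females received 100 μL in 10% DMSO/PBS; males received doubled concentration in 50 μL of 20% DMSO/PBS. Bladder immunohistology for cleaved caspase-3.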

Mus musculus [8] = assay: Antitumor activity against anesthetized BBN-induced bladder tumor mouse model assessed as increase in cleaved caspase 3 level in hyperplasia region at 1500 uM administered via intravesical instillation treated for 1 hr administered as 2 doses at 24 hrs interval and measured at 24 hrs after final treatment by hematoxylin and eosin staining based immunohistochemical analysis; assay type: functional, organism-based
Mus musculus [9] = assay: Induction of urothelium exfoliation in anesthetized female mouse model assessed as effect on urothelial layer thickening at 750 to 1500 uM administered via intravesical instillation after bladder evacuation treated for 1 hr followed by repetition of the treatment after 24 hrs and measured at 24 hrs after final treatment by hematoxylin and eosin staining based analysis; assay type: organism-based; conditions: in vivo, other
Outline: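 Female mice anesthetized, 1–3% isoflurane. Bladder evacuated, then 100 μL of 750 or 1500 μM in 10% DMSO/PBS (or vehicle) instilled by 24G angiocatheter. Catheter left in place for a 1 h dwell. Repeated after 24 h; mice sacrificed 24 h after final dose. Bladder histology read for urothelial height and layers.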

RT-112 [10] = assay: Cell cycle arrest in human RT112 cells assessed as cell accumulation at sub-G1 phase at 500 uM incubated for 1 hr measured after culturing in normal medium for 24 hrs by propidium iodide/RNase staining based FACScan flow cytometry analysis; assay type: functional
Outline: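 Seeded at 300,000 cells/well in triplicate per treatment; 24 h later exposed to 250 or 500 μM or vehicle for 1 h. After 24 h in normal media, media plus cells were collected, washed, fixed in cold 70% ethanol (4 °C, 30 min), treated with phosphate citric acid buffer, stained with PI/RNase and gated for sub-G1 by flow cytometry.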

RT-112 [11] = assay: Cytotoxicity against human RT112 cells assessed as cellular fragmentation at 250 to 500 uM incubated for 1 hr and measured at 24 hrs after treatment; assay type: functional, cell-based

[Br-].[Br-].c1ccc([P+](CCCc2n(Cc3ccc4ccccc4c3)c3ccccc3[n+]2Cc2ccc3ccccc3c2)(c2ccccc2)c2ccccc2)cc1
inhibition of growth at 500 µM (RT-4 [1]): 100%
growth inhibition (GI) (RT-4 [2]): Active
growth inhibition (GI) (RT-112 [3]): Tde
GI50 (SW780): 200 µM
GI50 (RT-112 [4]): 200 µM
growth inhibition (GI) (RT-4 [5]): Active
growth at 10 µM (CCRF-CEM): 43.1%
growth at 10 µM (HL-60(TB)): 22.6%
growth at 10 µM (K562): 23.7%
growth at 10 µM (NCI-H23): 44%
growth at 10 µM (COLO 205): 44.7%
growth at 10 µM (HCC 2998): 53.9%
growth at 10 µM (HCT-116): 24.2%
growth at 10 µM (HT-29): 23.9%
growth at 10 µM (KM12): 32.2%
growth at 10 µM (U-251): 46.5%
growth at 10 µM (OVCAR-8): 70.2%
growth at 10 µM (A498): 67.2%
growth at 10 µM (CAKI-1): 79.9%
growth at 10 µM (T47D): 56.9%
growth at 10 µM (MDA-MB-468): 34.5%
Activity (RT-112 [6]): Active
Activity [7]: Non-Toxic
Activity (Mus musculus [8]): Active
Activity (Mus musculus [9]): Non-Toxic
Activity (RT-112 [10]): inactive
Activity (RT-112 [11]): Active
